Measured values: ChEMBL document CHEMBL4043064, “Pharmacophore-Based Repositioning of Approved Drugs as Novel Staphylococcus aureus NorA Efflux Pump Inhibitors” (J Med Chem, 2017)
Active and inactive are the calls of the source. No cut-off for these calls is given here.

Tests used:
[1] = biological target: T1, Quinolone resistance protein NorA (Staphylococcus aureus) (UniProt P0A0J7); test: Inhibition of NorA in Staphylococcus aureus SA1199B harboring GrlA A116E mutant assessed as inhibition of ethidium bromide efflux at 50 uM measured after 5 mins by fluorometric method relative to control
T1 sequence (whole entry): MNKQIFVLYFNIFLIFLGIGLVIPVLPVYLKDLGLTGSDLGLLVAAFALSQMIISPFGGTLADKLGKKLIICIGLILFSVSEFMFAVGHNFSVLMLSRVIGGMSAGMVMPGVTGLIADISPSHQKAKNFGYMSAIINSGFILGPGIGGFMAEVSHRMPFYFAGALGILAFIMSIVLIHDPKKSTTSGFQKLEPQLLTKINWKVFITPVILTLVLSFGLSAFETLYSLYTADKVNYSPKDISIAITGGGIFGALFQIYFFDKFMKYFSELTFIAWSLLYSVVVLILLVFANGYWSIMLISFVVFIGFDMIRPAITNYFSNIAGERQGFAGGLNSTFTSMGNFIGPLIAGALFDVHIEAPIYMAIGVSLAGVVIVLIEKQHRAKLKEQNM
Procedure, shortened: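 S. aureus SA-1199B; test compounds at 50 µM. EtBr loss was measured fluorometrically in their presence and compared with their absence to give percentage reduction in efflux.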

[2] = biological target: T1, Quinolone resistance protein NorA (Staphylococcus aureus); test: Inhibition of Staphylococcus aureus SAK2378 norA assessed as potentiation of CPX-induced antimicrobial activity up to 100 ug/ml by checkerboard assay
Procedure, shortened: (§1)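 Checkerboard microdilution of compound against CPX, with MICs set by CLSI microdilution. Applies to S. aureus SA-1199B and SA-K2378. Compound alone was tested up to 100 µg/mL. The read-out is fold reduction of the CPX MIC.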

[3] = biological target: T1, Quinolone resistance protein NorA (Staphylococcus aureus); test: Inhibition of NorA in Staphylococcus aureus SA1199B harboring GrlA A116E mutant assessed as potentiation of CPX-induced antimicrobial activity up to 100 ug/ml by checkerboard assay; procedure, shortened: as §1
[4] = biological target: Quinolone resistance protein NorA (Staphylococcus aureus, UniProt P0A0J7, A116E); test: Inhibition of NorA in Staphylococcus aureus SA1199B harboring GrlA A116E mutant assessed as inhibition of ethidium bromide efflux after 5 mins by fluorometric method
Procedure, shortened: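 S. aureus SA-1199B; EtBr loss measured fluorometrically, with compound present versus absent, giving percentage reduction in efflux. Increasing inhibitor concentrations were tested, and IC50 was read by inspecting the dose-response plots.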

SMILES	inhibition [1] [%]	inhibition [2]	inhibition [3]	IC50 [4] [µM]
CCOC(=O)Nc1ccc2c(c1)N(C(=O)CCN1CCOCC1)c1ccccc1S2	23.7			
COC(=O)[C@H]1[C@H]2C[C@@H]3c4[nH]c5cc(OC)ccc5c4CCN3C[C@H]2C[C@@H](OC(=O)c2cc(OC)c(OC)c(OC)c2)[C@@H]1OC		Active	Active	
CCCc1nn(C)c2c(=O)[nH]c(-c3cc(S(=O)(=O)N4CCN(C)CC4)ccc3OCC)nc12	22.9			
COc1cc2ncnc(Nc3ccc(F)c(Cl)c3)c2cc1OCCCN1CCOCC1 [GEFITINIB]	94.2			9.7
COC(=O)C1=C(C)NC(C)=C(C(=O)OCCN(C)Cc2ccccc2)C1c1cccc([N+](=O)[O-])c1 (centres undefined) [NICARDIPINE]	77.1			22.8
CCN(CCCCOC(=O)c1ccc(OC)c(OC)c1)C(C)Cc1ccc(OC)cc1 (centres undefined)	45.2			
CCCOc1ccc(-c2cc(OCCN(CC)CC)c3ccccc3n2)cc1		Active	Active	
Cc1ccc(-n2nc(C(C)(C)C)cc2NC(=O)Nc2ccc(OCCN3CCOCC3)c3ccccc23)cc1	47			
Cc1nc(Nc2ncc(C(=O)Nc3c(C)cccc3Cl)s2)cc(N2CCN(CCO)CC2)n1 [DASATINIB]	95.8			11.5
